Test results published in ChEMBL document CHEMBL4049407, “Positional Scanning Identifies the Molecular Determinants of a High Affinity Multi-Leucine Inhibitor for Furin and PACE4” (J Med Chem, 2017).
Peptide text beside a SMILES is read from it. * marks the point of attachment. FITC = O=C1OC2(c3ccc(O)cc3Oc3cc(O)ccc32)c2ccc(NC(=S)*)cc21; NH(4-amidinobenzyl) = N=C(N)c1ccc(CN*)cc1; βAla = NCCC(=O)O

How the values were obtained:
[1] = Drug uptake in human DU145 cells assessed as geometric mean fluorescence intensity after 1 hr by propidium iodine-staining based FACS analysis; type: ADME, cell-based; settings: du-145, 1 h
Outline: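 DU145 cells exposed 1 h to FITC-labelled peptide (10 µM) in serum-free RPMI, detached with trypsin:EDTA and pelleted, with no trypsin wash. Dead cells excluded by 2 min propidium iodide (10 µg/mL). Flow cytometry read 10 000 events/sample, and uptake was given as geometric mean fluorescence.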

[2] = Drug uptake in human DU145 cells assessed as geometric mean fluorescence intensity preincubated for 1 hr followed by trypsin washout for 5 mins by propidium iodine-staining based FACS analysis; type: ADME, cell-based; settings: du-145, 5 min
Outline: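 DU145 cells given FITC-labelled peptide (10 µM) for 1 h in serum-free RPMI, harvested by trypsin:EDTA, then washed twice with 0.05% trypsin for 5 min at 37 °C to strip membrane-bound peptide. Propidium iodide (10 µg/mL, 2 min) excluded damaged cells. 10 000 events/sample were read by flow cytometry as geometric mean fluorescence.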

[3] = molecular target: T1, Proprotein convertase subtilisin/kexin type 6 (Homo sapiens, UniProt P29122); assay: Inhibition of recombinant human PACE4 expressed in drosophila S2 cells using pyrGlu-Arg-Thr-Lys-Arg-7-amido-4-methylcoumarin as substrate after 60 mins by spectrofluorometry method; type: cell-based
T1 sequence (P29122 whole entry): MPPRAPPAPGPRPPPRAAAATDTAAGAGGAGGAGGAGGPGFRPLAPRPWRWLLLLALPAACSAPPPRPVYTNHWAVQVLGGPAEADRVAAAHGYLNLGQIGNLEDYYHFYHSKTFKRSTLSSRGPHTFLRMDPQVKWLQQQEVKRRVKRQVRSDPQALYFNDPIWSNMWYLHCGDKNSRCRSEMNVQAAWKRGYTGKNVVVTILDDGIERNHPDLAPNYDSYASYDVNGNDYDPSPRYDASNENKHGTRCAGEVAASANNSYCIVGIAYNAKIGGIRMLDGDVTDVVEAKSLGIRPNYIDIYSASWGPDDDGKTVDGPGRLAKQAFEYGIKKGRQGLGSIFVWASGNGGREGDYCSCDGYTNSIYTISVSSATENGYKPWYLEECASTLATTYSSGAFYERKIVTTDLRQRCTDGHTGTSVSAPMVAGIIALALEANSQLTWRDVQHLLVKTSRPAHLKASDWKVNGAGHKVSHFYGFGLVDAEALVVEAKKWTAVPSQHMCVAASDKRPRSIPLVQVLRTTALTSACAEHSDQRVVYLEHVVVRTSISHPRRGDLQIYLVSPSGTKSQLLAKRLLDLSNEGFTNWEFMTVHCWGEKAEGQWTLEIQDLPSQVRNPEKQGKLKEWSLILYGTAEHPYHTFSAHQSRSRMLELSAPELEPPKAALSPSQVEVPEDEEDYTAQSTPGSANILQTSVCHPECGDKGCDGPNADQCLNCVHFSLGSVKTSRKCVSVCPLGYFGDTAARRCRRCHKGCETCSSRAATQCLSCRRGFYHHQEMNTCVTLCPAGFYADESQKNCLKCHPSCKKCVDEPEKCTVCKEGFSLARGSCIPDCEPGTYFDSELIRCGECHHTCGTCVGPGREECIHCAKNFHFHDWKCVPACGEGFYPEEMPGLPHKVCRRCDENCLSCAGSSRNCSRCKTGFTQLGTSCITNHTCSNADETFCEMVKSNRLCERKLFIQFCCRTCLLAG
Outline: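 Human recombinant purified PACE4 at 2 units/100 µL (20.18 nM), in 20 mM BisTris pH 6.5, 1 mM CaCl2, 1.8 mg/mL BSA. Substrate 100 µM, KM 4.035 µM. Inhibitor 1 nM to 10 µM; 60 min at 37°C. Fluorescence ex 370 / em 460 nm. Ki by Morrison tight-binding equation; three independent experiments, mean ± SD.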

Furin = Furin (Homo sapiens, UniProt P09958); assay: Inhibition of recombinant human furin expressed in drosophila S2 cells using pyrGlu-Arg-Thr-Lys-Arg-7-amido-4-methylcoumarin as substrate after 60 mins by spectrofluorometry method; type: cell-based
Furin, sequence (P09958 whole entry): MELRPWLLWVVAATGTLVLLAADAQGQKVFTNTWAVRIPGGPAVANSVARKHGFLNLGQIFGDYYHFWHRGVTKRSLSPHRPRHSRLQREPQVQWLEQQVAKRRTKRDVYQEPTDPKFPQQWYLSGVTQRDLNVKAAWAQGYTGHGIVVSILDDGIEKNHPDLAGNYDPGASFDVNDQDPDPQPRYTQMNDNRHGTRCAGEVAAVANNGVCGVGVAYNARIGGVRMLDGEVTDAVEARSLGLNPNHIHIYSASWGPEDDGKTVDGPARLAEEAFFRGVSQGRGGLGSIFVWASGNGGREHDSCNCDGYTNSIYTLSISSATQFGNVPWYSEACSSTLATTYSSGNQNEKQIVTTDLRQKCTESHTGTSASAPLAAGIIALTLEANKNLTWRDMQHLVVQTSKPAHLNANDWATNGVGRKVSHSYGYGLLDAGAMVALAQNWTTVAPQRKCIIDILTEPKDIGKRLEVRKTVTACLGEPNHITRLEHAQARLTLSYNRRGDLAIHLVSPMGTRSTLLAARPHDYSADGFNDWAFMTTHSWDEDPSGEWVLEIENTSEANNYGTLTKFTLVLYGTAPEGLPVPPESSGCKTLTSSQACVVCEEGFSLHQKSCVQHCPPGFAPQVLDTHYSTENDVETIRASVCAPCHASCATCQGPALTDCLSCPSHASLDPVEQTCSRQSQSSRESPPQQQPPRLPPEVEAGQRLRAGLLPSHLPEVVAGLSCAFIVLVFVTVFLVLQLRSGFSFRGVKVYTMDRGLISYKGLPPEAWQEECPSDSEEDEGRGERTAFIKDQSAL
Outline: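 Human recombinant purified furin at 2 units/100 µL (0.54 nM), in 100 mM HEPES pH 7.5, 1 mM CaCl2, 1 mM β-mercaptoethanol, 1.8 mg/mL BSA. His-containing peptides run instead in 20 mM BisTris pH 6.5 with the same additives. Substrate 100 µM, KM 5.04 µM. Inhibitor 1 nM to 10 µM; 60 min at 37°C. Fluorescence ex 370 / em 460 nm. Ki by Morrison equation; triplicate experiments, mean ± SD.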

Homo sapiens = species on record: Homo sapiens; assay: Selectivity index, ratio of Ki for recombinant human furin expressed in drosophila S2 cells to Ki for recombinant human PACE4 expressed in drosophila S2 cells; type: cell-based
Outline: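 Ratio Ki(furin)/Ki(PACE4). […] PACE4 buffer was BisTris pH 6.5; furin buffer was HEPES pH 7.5, or BisTris pH 6.5 for His peptides. Ki fitted by Morrison equation from three independent experiments.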

DU-145 = assay: Antiproliferative activity against human DU145 cells assessed as reduction in metabolic activity after 72 hrs by MTT assay; type: functional, cell-based; settings: DU-145, 72 h
Outline: (§1)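 Cells kept at 37°C, 5% CO2 in RPMI 1640 (DU145 with 5% FBS, 1500 cells/well; LNCaP with 10% FBS, 2500 cells/well) on poly-L-lysine coated plates. Peptides added 24 h after plating in fresh serum medium at 0, 1, 10, 25, 50, 75, 100, 250 µM for 72 h. MTT 1 mg/mL final for 4 h; formazan dissolved in 2-propanol HCl. Signal normalised to water vehicle; IC50 from dose-response curves.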

LNCaP = assay: Antiproliferative activity against human LNCAP cells assessed as reduction in metabolic activity after 72 hrs by MTT assay; type: functional, cell-based; outline: as §1

| SMILES | Flu intensity [1] | Flu intensity [2] | Ki [3] | Ki (Furin) | Ratio Ki (Homo sapiens) | IC50 (DU-145) | IC50 (LNCaP) |
| --- | --- | --- | --- | --- | --- | --- | --- |
| CC[C@H](C)[C@H](NC(=O)[C@H](CC(C)C)NC(=O)[C@H](CC(C)C)NC(=O)[C@H](CC(C)C)NC(=O)CCNC(=S)Nc1ccc2c(c1)C(=O)OC21c2ccc(O)cc2Oc2cc(O)ccc21)C(=O)N[C@@H](CCCNC(=N)N)C(=O)N[C@H](C(=O)N[C@@H](CCCCN)C(=O)NCc1ccc(C(=N)N)cc1)C(C)C ({FITC-βAla}-LLLIRVK-{NH(4-amidinobenzyl)}) | 87.66 | 99.26 |  |  |  |  |  |
| CC(C)C[C@H](NC(=O)CCNC(=S)Nc1ccc2c(c1)C(=O)OC21c2ccc(O)cc2Oc2cc(O)ccc21)C(=O)N[C@@H](CC(C)C)C(=O)N[C@@H](CC(C)C)C(=O)N[C@@H](CCCNC(=N)N)C(=O)N[C@@H](CCCNC(=N)N)C(=O)N[C@H](C(=O)N[C@@H](CCCCN)C(=O)NCc1ccc(C(=N)N)cc1)C(C)C ({FITC-βAla}-LLLRRVK-{NH(4-amidinobenzyl)}) | 12.6 | 2.73 |  |  |  |  |  |
| CC[C@H](C)[C@H](NC(=O)[C@H](CC(C)C)NC(C)=O)C(=O)N[C@@H](CC(C)C)C(=O)N[C@@H](CC(C)C)C(=O)N[C@@H](CCCNC(=N)N)C(=O)N[C@H](C(=O)N[C@@H](CCCCN)C(=O)NCc1ccc(C(=N)N)cc1)C(C)C (Ac-LILLRVK-{NH(4-amidinobenzyl)}) |  |  | 0.0025 µM | 0.002 µM | 0.8 | 31 µM | 40 µM |
| CC(=O)N[C@@H](Cc1c[nH]c2ccccc12)C(=O)N[C@@H](CC(C)C)C(=O)N[C@@H](CC(C)C)C(=O)N[C@@H](CC(C)C)C(=O)N[C@@H](CCCNC(=N)N)C(=O)N[C@H](C(=O)N[C@@H](CCCCN)C(=O)NCc1ccc(C(=N)N)cc1)C(C)C (Ac-WLLLRVK-{NH(4-amidinobenzyl)}) |  |  | 0.009 µM | 0.006 µM | 0.7 | 23 µM | 39 µM |
| CC(C)C[C@H](NC(=O)CCNC(=S)Nc1ccc2c(c1)C(=O)OC21c2ccc(O)cc2Oc2cc(O)ccc21)C(=O)N[C@@H](CC(C)C)C(=O)N[C@@H](CC(C)C)C(=O)N[C@@H](CC(C)C)C(=O)N[C@@H](CCCNC(=N)N)C(=O)N[C@H](C(=O)N[C@@H](CCCCN)C(=O)NCc1ccc(C(=N)N)cc1)C(C)C ({FITC-βAla}-LLLLRVK-{NH(4-amidinobenzyl)}) | 46.61 | 47.45 |  |  |  |  |  |
| CC(=O)N[C@@H](CC(C)C)C(=O)N[C@@H](CC(C)C)C(=O)N[C@@H](Cc1ccc(O)cc1)C(=O)N[C@@H](CC(C)C)C(=O)N[C@@H](CCCNC(=N)N)C(=O)N[C@H](C(=O)N[C@@H](CCCCN)C(=O)NCc1ccc(C(=N)N)cc1)C(C)C (Ac-LLYLRVK-{NH(4-amidinobenzyl)}) |  |  | 0.0048 µM | 0.0059 µM | 1.2 | 50 µM | 130 µM |
| CC(=O)N[C@@H](CC(C)C)C(=O)N[C@@H](CC(C)C)C(=O)N[C@@H](CC(C)C)C(=O)N[C@@H](CCC(N)=O)C(=O)N[C@@H](CCCNC(=N)N)C(=O)N[C@H](C(=O)N[C@@H](CCCCN)C(=O)NCc1ccc(C(=N)N)cc1)C(C)C (Ac-LLLQRVK-{NH(4-amidinobenzyl)}) |  |  | 0.005 µM | 0.004 µM | 0.8 | 12 µM | 26 µM |
| CC(=O)N[C@@H](CC(C)C)C(=O)N[C@@H](CC(C)C)C(=O)N[C@@H](CC(C)C)C(=O)N[C@@H](Cc1ccccc1)C(=O)N[C@@H](CCCNC(=N)N)C(=O)N[C@H](C(=O)N[C@@H](CCCCN)C(=O)NCc1ccc(C(=N)N)cc1)C(C)C (Ac-LLLFRVK-{NH(4-amidinobenzyl)}) |  |  | 0.004 µM | 0.006 µM | 1.5 | 40 µM | 50 µM |
| CC(=O)N[C@@H](CC(C)C)C(=O)N[C@@H](Cc1ccccc1)C(=O)N[C@@H](CC(C)C)C(=O)N[C@@H](CC(C)C)C(=O)N[C@@H](CCCNC(=N)N)C(=O)N[C@H](C(=O)N[C@@H](CCCCN)C(=O)NCc1ccc(C(=N)N)cc1)C(C)C (Ac-LFLLRVK-{NH(4-amidinobenzyl)}) |  |  | 0.008 µM | 0.007 µM | 0.9 | 36 µM | 31 µM |
